SENP8 block-1: SENP8 protease inhibition | 330,000 tested, 1.2% active | inhibition, % at 10 µM | purified SENP8, Z-RLRGG-aminoluciferin cleavage, luminescence | Q96LD8; in the data active means inhibition above about 50%
Target sequence (Q96LD8 whole entry, looked up): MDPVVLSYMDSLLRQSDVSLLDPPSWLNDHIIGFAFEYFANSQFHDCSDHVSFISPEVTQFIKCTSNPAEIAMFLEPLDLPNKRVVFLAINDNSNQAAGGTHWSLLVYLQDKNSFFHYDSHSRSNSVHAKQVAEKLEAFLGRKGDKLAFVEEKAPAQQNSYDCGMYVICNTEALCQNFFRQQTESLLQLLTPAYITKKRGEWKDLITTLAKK
SENP7 block: SENP7 protease inhibition. recombinant SENP7, Z-RLRGG-aminoluciferin luminescence, 40 min. inhibition, % at 5 µM. 330,000 tested, 1.5% active. AID 434973;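 active means inhibition above about 50% at the single test dose, limit read from the data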;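 further: plate controls were DMSO with enzyme for no effect and no enzyme buffer wells for full effect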
SENP1 inh: blocks the human SENP1 SUMO protease catalytic domain; Q9P0U3; recombinant SENP1 catalytic domain, CyPet-SUMO1-YPet FRET cleavage; inhibition, % at 10 µM; 360,000 tested, 0.21% active;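 active means inhibition at least 30% at 10 µM, raw YFP signal under a set limit, fluorescence ratio 0.5 to 1.5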;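 further: 0% = enzyme with DMSO and 100% = no enzyme wells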
Target sequence (Q9P0U3 419-644 limits assumed): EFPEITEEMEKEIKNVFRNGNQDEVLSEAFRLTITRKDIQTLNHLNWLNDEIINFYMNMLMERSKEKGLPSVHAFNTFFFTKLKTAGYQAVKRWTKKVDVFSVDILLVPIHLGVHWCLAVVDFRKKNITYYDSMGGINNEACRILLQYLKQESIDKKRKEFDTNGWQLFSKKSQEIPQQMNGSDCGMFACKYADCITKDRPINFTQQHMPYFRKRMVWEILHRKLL
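Assay system – human recombinant His6-tagged SENP1 catalytic domain enzyme · Input – SENP1 enzyme, 20 pM final · Buffer or medium – Tris pH 8 buffer plus EDTA, NaCl, BME, BSA, NP40, catalase · Schedule – 50 min reaction at room temperature · Technique – FRET read of cyan and yellow fluorescence · Control set – no-enzyme wells low, DMSO-plus-enzyme wells high control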
SENP6 inh: SENP6 protease inhibition; inhibition, % at 10 µM; 330,000 tested, 1.8% active; Q9GZR1; Recombinant SENP6 catalytic domain, aminoluciferin luminescence;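 active means inhibition above about 50% at the single tested dose, limit read from the data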;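 further: plate controls were DMSO wells with enzyme for no effect and DMSO wells lacking enzyme for full effect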
SENP8 block-2: inhibitors of human SENP8 protease | Q96LD8 | inhibition, % at 20 µM | recombinant SENP8, Nedd8 substrate fluorescence | AID 602440 | 360,000 tested, 0.64% active; in the data active means inhibition mostly above about 40%, no sharp cut-off; inactive means mostly below about 27%
SENP8 conf: confirmation of human SENP8 protease inhibitors; shares compounds with SENP7 block; Recombinant SENP8, Z-RLRGG-aminoluciferin luminescence, 60 min; inhibition, % at 12.5 µM; 6,200 tested, 40% active; AID 488912;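 active means mean inhibition across replicates above about 50%, limit read from the data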
SENP6 confirm: confirmation of human SENP6 protease inhibitors | shares compounds with SENP7 block | recombinant SENP6, Z-RLRGG-aminoluciferin luminescence | inhibition, % at 12.5 µM | 6,200 tested, 58% active | AID 488915
SENP7 confirm: human SENP7 inhibition, confirmed. shares compounds with SENP7 block. recombinant SENP7, Z-RLRGG-aminoluciferin luminescence, 40 min. inhibition, % at 12.5 µM. 6,200 tested, 69% active
Casp3 select: inhibits human caspase-3 in SENP selectivity test; inhibition, % at 12.5 µM; 6,200 tested, 60% active; purified caspase-3, Z-DEVD-aminoluciferin luminescence, 60 min; AID 488918; shares compounds with SENP7 block;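 active means mean inhibition above about 50%, limit read from the data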;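 further: plate controls were enzyme with DMSO for no effect and wells without caspase-3 for full effect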
SENP luc ctr: luminescence interference (SENP counter-screen) | shares compounds with SENP7 block | Pre-incubated SENP8/Z-RLRGG-aminoluciferin, luciferase luminescence interference | inhibition, % at 12.5 µM | 6,200 tested, 39% active | AID 488919;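 active means mean inhibition above about 50% when retested at one dose, limit read from the data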;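 further: plate controls were DMSO wells with completed reaction for no effect and substrate without enzyme for full effect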
An asterisk follows results filed as active; . = no result shown. Shown are actives, neighbours in structure and some others; about 2.5% of the full set was active somewhere.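 How the source made its calls, unless noted: active means mean inhibition above about 50% in the one-dose retest (limit read from the data); inactive means the rest.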

SMILES	SENP8 block-1	SENP7 block	SENP1 inh	SENP6 inh	SENP8 block-2	SENP8 conf	SENP6 confirm	SENP7 confirm	Casp3 select	SENP luc ctr
CN1CCN(c2ccc(NC(=O)c3cccs3)cc2)CC1	28	39	3	54*	1	25	24	72*	82*	47
COc1cc2c(cc1O)C(CSC)Cc1cc3c(cc1N(C)CC2)OCO3 (stereo unspecified)	.	.	-2	.	-4	.	.	.	.	.
O=C(Nc1ccc([N+](=O)[O-])cc1)c1ccccc1F	7	12	1	13	31	.	.	.	.	.
Cc1ccc(SC2=C(Sc3ccc(C)cc3)C(=O)c3ccccc3C2=O)cc1	40	12	-9	62*	-93	10	11	16	11	5
CCOc1ccc(NC(=O)n2ncc3c(C)cccc32)cc1	81*	91*	0	64*	22	-4	3	6	10	-3
CCOc1cc(Cl)c(CNCCCN2CCOCC2)cc1OC	-11	12	1	4	8	.	.	.	.	.
O=C(O/N=C(\c1ccccc1)c1ccncc1)c1ccccc1Cl	-13	-1	3	-38	7	.	.	.	.	.
CC1CCN(C2=C(NS(=O)(=O)c3ccccc3)C(=O)c3ccccc3C2=O)CC1	17	17	-1	49	33	.	.	.	.	.
CCCOC(=O)c1ccc(NC(=O)c2ccccc2OC)cc1	-3	-3	1	-27	2	.	.	.	.	.
CN(/C(=N/S(=O)(=O)c1cccs1)c1ccccc1)c1ccccc1	4	5	3	5	5	.	.	.	.	.
O=c1cc(-c2ccc3c(c2)OCCO3)oc2ccc(Cl)cc12	16	91*	-9	36	-398	23	26	43	41	11
COC(=O)c1c(NC(=O)c2ccco2)sc2c1CCC2	-4	2	-2	-6	-401	.	.	.	.	.
C/C(=N/NC(=O)c1ccccc1O)c1ccc(N2C(=O)C3CCCCC3C2=O)cc1 (stereo unspecified)	-6	22	-2	62*	-56	-3	-2	-8	-3	-4
CCOC(=O)c1ccccc1N/C=C/C(=O)c1ccccc1	8	31	-55	50*	-310	32	36	64*	36	34
CS(=O)(=O)c1ccc(-c2cn3cc(C(=O)O)ccc3n2)cc1	55*	58*	1	60*	-389	10	66*	86*	36	56*
Cc1ccccc1C(=O)NNC(=S)NC(=O)c1ccc(Cl)cc1Cl	7	-1	1	18	19	.	.	.	.	.
NC(=O)Cn1c(=O)n(CCC(=O)NCCSCc2ccccc2)c(=O)c2ccccc21	-2	1	3	1	20	.	.	.	.	.
N#Cc1c(N2CCCC2)nsc1-c1ccccc1	42	20	-10	60*	-24	30	34	25	44	52*
Cc1ccn2cc(-c3ccc(NC(=O)c4ccco4)cc3)nc2c1	48	64*	1	76*	-51	55*	53*	86*	74*	16
O=C(CNC(=O)c1ccccc1F)OCCOc1cccc(Cl)c1	1	-9	-1	4	8	.	.	.	.	.
O=C(Nc1ccc2c(c1)CCC2)c1cc2ccccc2o1	45	68*	3	77*	7	61*	65*	87*	48	58*
COc1ccc(NC(=O)C2CCCN2C(=O)OC(C)(C)C)cc1 (stereo unspecified)	0	5	2	-8	3	.	.	.	.	.
O=c1nc(N2CCCC2)nc(N2CCCC2)[nH]1	-5	-1	-2	18	20	.	.	.	.	.

Screens as filed in PubChem.
